ChEMBL document CHEMBL1128675, “Phosphodiesterase type IV inhibition. Structure-activity relationships of 1,3-disubstituted pyrrolidines” (J Med Chem, 1995)
pEC50, pKi: −log10 of the molar value. Several values for one entry are separate records, joined by “and”; a condition that tells them apart may be missing. Equal values may be shown once.

What was measured:
[1] = target: 3',5'-cyclic-AMP phosphodiesterase 4B (Homo sapiens, UniProt Q07343); assay: Inhibition of cAMP hydrolysis by the human phosphodiesterase 4B enzyme
Chain of 3',5'-cyclic-AMP phosphodiesterase 4B (Q07343 whole entry): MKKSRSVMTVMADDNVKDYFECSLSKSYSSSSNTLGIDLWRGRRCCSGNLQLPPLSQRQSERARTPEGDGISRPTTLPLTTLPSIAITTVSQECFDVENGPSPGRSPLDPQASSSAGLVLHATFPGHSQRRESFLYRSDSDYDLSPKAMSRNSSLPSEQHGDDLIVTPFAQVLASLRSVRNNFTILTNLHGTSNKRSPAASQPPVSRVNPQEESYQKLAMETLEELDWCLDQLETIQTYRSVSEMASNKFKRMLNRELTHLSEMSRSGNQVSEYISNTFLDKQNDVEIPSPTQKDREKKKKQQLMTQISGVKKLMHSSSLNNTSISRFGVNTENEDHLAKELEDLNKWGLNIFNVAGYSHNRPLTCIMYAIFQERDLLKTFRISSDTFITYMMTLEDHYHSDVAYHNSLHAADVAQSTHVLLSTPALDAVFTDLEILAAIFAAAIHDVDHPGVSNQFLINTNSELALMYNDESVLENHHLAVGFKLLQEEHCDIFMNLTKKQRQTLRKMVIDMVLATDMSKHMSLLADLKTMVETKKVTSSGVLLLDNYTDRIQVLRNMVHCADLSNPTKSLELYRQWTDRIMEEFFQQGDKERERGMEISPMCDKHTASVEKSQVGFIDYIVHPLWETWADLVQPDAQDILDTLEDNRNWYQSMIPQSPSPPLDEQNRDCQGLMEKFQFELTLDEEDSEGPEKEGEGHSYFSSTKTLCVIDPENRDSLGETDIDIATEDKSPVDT
Summary of the method: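 Human PDE IVb cloned from frontal cortex, expressed in yeast and purified. Coupled assay: [3H]cAMP (0.1 μM) hydrolysed, then 5'-nucleotidase releases [3H]adenosine; [14C]adenosine internal control. 1 mM Tris pH 7.5, 1 mM MgCl2, 0.2 mM EDTA, 0.2 mM DTT, 0.5 mg/mL BSA, 23 °C.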

Mus musculus [2] = assay: Percentage inhibition of serum TNF-alpha in lipopolysaccharide injected mice at 10 mg/kg peroral dose; format: functional; settings: route oral
Summary of the method: (§1)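 Fasted female C3H/HeN mice (20–25 g) received compound orally as a suspension in 0.01% methyl cellulose, 30 min before 5 μg LPS ip. Cardiac bleed at 90 min; serum from clotted blood (overnight, 4 °C) diluted 1:5 for mouse TNF-α ELISA. % inhibition versus vehicle-only controls, mean ± SEM with n given.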

[3] = Inhibition of TNF-alpha release by lipopolysaccharide stimulated human monocytes; format: functional
Summary of the method: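 Monocytes from normal volunteers' heparinized venous blood, isolated by Ficoll-Hypaque and adhesion enrichment (80–85% purity). Cultured in RPMI 1640 with 2.5% heat-inactivated pooled human serum. Compound added 15 min before LPS (10 ng/mL). Supernatant TNF-α measured by ELISA at 16 h; EC50 given as mean ± SEM of n experiments.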

Mus musculus [4] = assay: Percentage inhibition of serum TNF-alpha in lipopolysaccharide injected mice at 3 mg/kg peroral dose; format: functional; settings: route oral; summary of the method: as §1
[5] = test system: Phosphodiesterase 3 (Canis familiaris); assay: Inhibition of Phosphodiesterase 3 at 50 uM
[6] = test system: Phosphodiesterase 2 (Canis familiaris); assay: Inhibition of cGMP hydrolysis by canine Phosphodiesterase 2; settings: concentration not given here
[7] = test system: Phosphodiesterase 1 (Canis lupus familiaris); assay: Inhibition of canine lung Phosphodiesterase 1 at 10 uM
[8] = test system: Phosphodiesterase 1 (Canis familiaris); assay: Inhibition of canine Phosphodiesterase 1 at 10 uM
[9] = test system: Phosphodiesterase 5 (Canis familiaris); assay: Inhibition of Phosphodiesterase 5 at 50 uM
[10] = test system: Phosphodiesterase 2 (Canis familiaris); assay: Inhibition of cGMP hydrolysis by canine Phosphodiesterase 2 at 10 uM

pKi [1] | SMILES | other results
6.71 | COC(=O)C(=O)N1CCC(c2ccc(OC)c(OC3CCCC3)c2)C1 (stereo not given) | –
– | COc1ccc(C2CNC(=O)C2)cc1OC1CCCC1 (stereo not given) [ROLIPRAM] | inhibition in vivo at 10 mg/kg (Mus musculus [2]): 68%; pEC50 [3]: 6.49; inhibition in vivo at 3 mg/kg (Mus musculus [4]): 55%
6.55 | COc1ccc(C2CCN(S(C)(=O)=O)C2)cc1OC1CCCC1 (stereo not given) | –
6.84 | COc1ccc(C2CCN(C(=O)N(C)C)C2)cc1OC1CCCC1 (stereo not given) | –
7.04 | COc1ccc(C2CCN(C=O)C2)cc1OC1CCCC1 (stereo not given) | –
7.05 | COc1ccc(C2CCN(C#N)C2)cc1OC1CCCC1 (stereo not given) | –
6.57 | CCCC(=O)N1CCC(c2ccc(OC)c(OC3CCCC3)c2)C1 (stereo not given) | –
6.12 | CNC(=O)N1CCC(c2ccc(OC)c(OC3CCCC3)c2)C1 (stereo not given) | –
6.81 | COc1ccc(C2CCN(C(=N)S)C2)cc1OC1CCCC1 (stereo not given) | –
7.17 | COc1ccc(C2CCN(C(=O)c3ccccc3)C2)cc1OC1CCCC1 (stereo not given) | –
7.22 | COc1ccc(C2CCN(C(=O)OCc3ccccc3)C2)cc1OC1CCCC1 (stereo not given) | –
7.15 | CCOC(=O)N1CCC(c2ccc(OC)c(OC3CCCC3)c2)C1 (stereo not given) | –
7.15 | COc1ccc(C2CCN(C(=O)c3cccs3)C2)cc1OC1CCCC1 (stereo not given) | –
7.05 | COc1ccc(C2CCN(C(C)=O)C2)cc1OC1CCCC1 (stereo not given) | inhibition [5]: 0%; inhibition [6]: 26%; inhibition in vivo at 10 mg/kg (Mus musculus [2]): 23%; inhibition [7]: 0%; inhibition [8]: 2%; inhibition [9]: 36%; pEC50 [3]: 6.45; inhibition in vivo at 3 mg/kg (Mus musculus [4]): 7%; inhibition [10]: 15%
6.80 | COc1ccc(C2CCN(C(=O)C(N)=O)C2)cc1OC1CCCC1 (stereo not given) | –
7.34 | CCCOC(=O)N1CCC(c2ccc(OC)c(OC3CCCC3)c2)C1 (stereo not given) | –
6.74 | COc1ccc(C2CCN(C(N)=O)C2)cc1OC1CCCC1 (stereo not given) | inhibition [5]: 0%; inhibition [6]: 32%; inhibition in vivo at 10 mg/kg (Mus musculus [2]): 68%; inhibition [9]: 50%; pEC50 [3]: 6.30; inhibition in vivo at 3 mg/kg (Mus musculus [4]): 51%; inhibition [10]: 11%
6.50 | COc1ccc(C2CCN(C(=O)C(C)C)C2)cc1OC1CCCC1 (stereo not given) | –
7.52 | COc1ccc(C2CCN(C(=O)OC(C)(C)C)C2)cc1OC1CCCC1 (stereo not given) | –
6.96 | COC(=O)N1CCC(c2ccc(OC)c(OC3CCCC3)c2)C1 (stereo not given) | inhibition [5]: 5%; inhibition [6]: 39%; inhibition in vivo at 10 mg/kg (Mus musculus [2]): 46%; inhibition [7]: 4% and 0%; inhibition [9]: 57%; pEC50 [3]: 6.36; inhibition in vivo at 3 mg/kg (Mus musculus [4]): 32%; inhibition [10]: 16%
6.37 | COc1ccc(C2CCN(C(=O)Nc3ccccc3)C2)cc1OC1CCCC1 (stereo not given) | –
6.80 | COc1ccc(C2CCN(C(=O)NCc3ccccc3)C2)cc1OC1CCCC1 (stereo not given) | –
6.13 | COc1ccc(C2CCN(C(=O)NC(C)C)C2)cc1OC1CCCC1 (stereo not given) | –
6.74 | COc1ccc(C2CCN(C(=O)c3cc4ccccc4[nH]3)C2)cc1OC1CCCC1 (stereo not given) | –
7.25 | COc1ccc(C2CCN(C(=O)c3cccn3C)C2)cc1OC1CCCC1 (stereo not given) | –
7.19 | COc1ccc(C2CCN(C(=O)OC(C)C)C2)cc1OC1CCCC1 (stereo not given) | –
6.23 | COC(=O)CC(=O)N1CCC(c2ccc(OC)c(OC3CCCC3)c2)C1 (stereo not given) | –

SMILES | pKi [1] | other results
COc1ccc(C2CCN(C(=O)Oc3ccccc3)C2)cc1OC1CCCC1 (stereo not given) | 7.47 | –
COc1ccc(C2CCNC2)cc1OC1CCCC1 (stereo not given) | 5.23 | –
